Measured values from PubChem BioAssay AID522 (The Scripps Research Institute Molecular Screening Center, 2006).
The campaign covered roughly 65,000 compounds. About 1,200 (1.8%) were called active.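 Rule for the calls: active = activation above the mean activation of all tested compounds plus 3 SD (cut at about 50% in these data); inactive = the rest.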 The list comes from a sample in which actives are over-represented; it also holds similar structures and randomly drawn compounds.

Molecular target: Steroidogenic factor 1 (Homo sapiens) (UniProt Q13285)
Sequence (Q13285 whole entry, looked up, the tested form may be a part): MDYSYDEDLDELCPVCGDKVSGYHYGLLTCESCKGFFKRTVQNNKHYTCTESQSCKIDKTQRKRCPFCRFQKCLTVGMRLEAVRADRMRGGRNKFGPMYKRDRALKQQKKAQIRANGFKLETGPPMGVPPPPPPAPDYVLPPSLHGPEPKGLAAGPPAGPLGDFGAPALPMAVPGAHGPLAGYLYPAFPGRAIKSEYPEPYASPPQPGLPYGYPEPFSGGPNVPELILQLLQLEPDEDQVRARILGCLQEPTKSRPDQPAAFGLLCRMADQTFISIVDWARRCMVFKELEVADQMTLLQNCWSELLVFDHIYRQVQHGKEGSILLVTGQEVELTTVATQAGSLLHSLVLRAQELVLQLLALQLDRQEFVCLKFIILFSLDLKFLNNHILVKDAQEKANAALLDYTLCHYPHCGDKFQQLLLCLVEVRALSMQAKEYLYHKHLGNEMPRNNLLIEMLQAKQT
Assay: activators of human SF-1, primary screen, cell-based, CHO-K1, Gal4-SF-1 LBD, luciferase luminescence (AID 522)
Conditions: CHO-K1 Gal4-SF-1 LBD luciferase reporter; at 10 µM; active compounds read high; % increase over DMSO SF-1-specific signal
In short: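 material = CHO-K1 cells with Gal4–hSF-1 LBD chimera plus Gal4-driven luciferase | compound = 10 µM single point, 1% DMSO | incubation = 20 h compound exposure at 37 °C after 1 h cell settling | measured by = SteadyLite luciferase luminescence | evaluation = percent activation relative to DMSO median and mock-transfected background | control set = DMSO negative control and −SF1 background wells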

activation, active:
Cc1ccc(-n2nc3cc(Cl)c(NC(=O)c4ccco4)cc3n2)cc1 70.4%, CC(C)(C)NC(=O)Cn1nnc(-c2ccccc2Cl)n1 50%, CC(=O)c1cc(C#N)c(SCC(=O)C(C)(C)C)nc1C 57.1%, COc1ccc(S(=O)(=O)N2CCCC(C(=O)Nc3ccc(NC(=O)c4ccccn4)cc3)C2)cc1 (configuration not stated) 63.3%, O=C(Nc1cccc(-c2nnc(-c3ccccc3)o2)c1)C1CCCO1 (configuration not stated) 65.8%, O=C(Nc1ccc(Cl)cc1)c1ccsn1 73.5%, Cc1ccc(C(=O)Nc2nnc(-c3cccs3)s2)cc1C 80.9%, CCCCCCOC(=O)NCC(O)c1ccccc1 (configuration not stated) 52.5%, O=C(Nc1ccccc1C(F)(F)F)c1cc(-c2ccc(O)cc2)on1 64.4%, Clc1cccc(Cl)c1Cn1nnc(-c2cccs2)n1 50.8%, Fc1cc(F)c2nc(N3CCOCC3)sc2c1 52.6%, O=C(NC1=NCCS1)c1ccc(Cl)s1 66.2%, CCC(=O)Oc1cccc(C(=O)Nc2ccc(-c3nnc(-c4ccco4)o3)cc2)c1 79.8%, Nc1ccc(-c2nnc(-c3ccc(-c4ccccc4)cc3)o2)cc1 55.2%, COc1ccc2c(c1)CCc1c(C(=O)N3CCCC3)noc1-2 55.3%

activation, inactive:
COc1ccc(CNC(=O)c2c(C)cc(=O)oc2C)cc1OC 7.4%, COc1cc(OC)c(C(=O)NC2CCCCCC2)cc1OC 2%, N#C/C(=C1\CCCN1)c1nc(-c2ccccc2)cs1 30%, Cc1ccc(C)c2[nH]c(=O)c(CCNC(=O)CC(C)C)cc12 -11.8%, CCOc1cc(N2CCOCC2)c(OCC)cc1NC(=O)COc1cccc2cccnc12 8.2%, C=CCn1c(C)cc(C(=O)CN2C(=O)c3ccccc3C2=O)c1C 27.3%, CCOC(=O)c1sc(=S)n2c1[nH]c(=O)c1ccc(C(=O)OC)cc12 -7.4%, O=C(Nc1cccnc1)c1ccc2c(c1)OCO2 13.2%, Cc1ccc(F)cc1NC(=O)Cc1nn(C)c(=O)c2ccccc12 -42.9%, CCN(C(=O)CSc1ncn[nH]1)c1cccc2ccccc12 16.4%, CCOc1cc(C(=O)Nc2ncccn2)cc(OCC)c1OCC -1.3%, CCOC(=O)c1ccccc1NC(=O)CC1Nc2ccccc2NC1=O (configuration not stated) 3.2%, C=CCNC(=O)c1ccc(C)c(Br)c1 -12.1%, COc1ccc2[nH]c(=O)c(-c3noc(-c4ccc(F)cc4)n3)cc2c1 -0.1%, O=S(=O)(NCC1CCCO1)c1ccc2ccccc2c1 (configuration not stated) -16.7%, O=C(Nc1nnc(CCc2ccccc2)s1)C1CCCO1 (configuration not stated) 21.6%, CCCCC(CCC(=O)Nc1ccc(C(=O)OCC)cc1)C(=O)O (configuration not stated) -8.4%, Cc1ccccc1N1C(=O)C2ON(c3ccccc3)C(c3ccncc3)C2C1=O (configuration not stated) 5.4%, Cn1nnnc1SCC(=O)N1CCN(Cc2ccccc2)CC1 -17.2%, CN1CCN(CC(=O)Nc2sc3c(c2C#N)CCC(C(C)(C)C)C3)CC1 (configuration not stated) 17.2%, Cc1ccnc(NC(=O)c2ccc(NC(=O)c3ccco3)cc2)c1 46.9%, CCCOc1cccc(C(=O)Nc2nnn(CCC)n2)c1 26.3%, COc1ccc(CCNC(=O)c2cc(-c3ccc4c(c3)OCO4)on2)cc1OC 3.9%, CCOC(=O)C1Cn2c(nc3c(c2=O)C(C)(CC)Cc2ccccc2-3)S1 (configuration not stated) -8.9%, Cn1c(=NC(=O)C2CC2)sc2cc(F)cc(F)c21 -2%, O=C(Cn1nnc(-c2ccccc2)n1)NCc1ccccc1 8.3%, COC(=O)c1sc(NC(=O)c2ccc(OC)cc2OC)nc1C -57.8%, Cc1ccc(S(=O)(=O)N2CCC(N3CCCCCC3)CC2)cc1 10.8%, O=C(Cn1cnc2c(cnn2-c2ccc(F)cc2)c1=O)NCCc1ccccc1 -19.4%, O=C(Nc1ccc(Oc2ccccc2)cc1)c1ccco1 44%, COC(=O)c1sccc1NC(=O)c1csc2c1CCCC2 -11.7%, O=C(CSc1nnc(-c2ccco2)n1CC1CCCO1)c1ccccc1 (configuration not stated) 16.7%, CN(CCc1ccccn1)S(=O)(=O)c1ccc2c3c(cccc13)C(=O)N2 14.4%, O=C(O)CSCc1nc2ccccc2s1 15.5%, CC1C(c2ccccc2)=[N+]([O-])C2(CCCC2)N1O (configuration not stated) 18.6%, Cc1cc(Br)ccc1NC(=O)C1CCCO1 (configuration not stated) -10.5%, CCOc1ccc2cc(C#N)c(SCC(=O)OC)nc2c1 26.5%, COc1ccccc1N1CCN(C(=O)c2cc(-c3ccc(Br)cc3)on2)CC1 3.2%, Cc1cccc(-n2ncc3c(N4CCc5ccccc54)ncnc32)c1 33.4%, Cn1c(=O)n(C)c2cc(C(=O)Nc3ccc4c(c3)OCO4)ccc21 21.2%, O=C(CSc1nc2[nH]ncc2c(=O)n1-c1ccccc1)N1CCCc2ccccc21 22.2%, CCn1c(COc2ccc(OC)cc2)nnc1SCC(=O)Nc1cc(OC)ccc1OC -13.5%, Cc1occc1C(=O)N1CCCc2ccccc21 -7.2%, O=C1CCC(C(=O)Nc2ccc(OC(F)F)cc2)N1 (configuration not stated) -10.9%, CCOC(=O)C1CCCCN1Cc1ccc(OC)c(OC)c1OC (configuration not stated) -21.3%, COc1ccc(OCC(=O)N2CCN(C(=O)COc3ccccc3)CC2)cc1 -5.8%, CCCn1c(O)c(CN2CCCC(C)C2)c(C)c(C#N)c1=O (configuration not stated) -4.9%, Cc1cc(NC(=O)COc2ccc(Cl)cc2Cl)n(CCC#N)n1 28.2%, CN(C(=O)c1ccno1)c1nnc(-c2cccnc2)s1 -11.5%, Cn1c(=NC(=O)CSCC(=O)N2CCCCC2)sc2ccccc21 8.9%, COc1ccc(NC(=O)C2CCCN(S(=O)(=O)c3cccc4cccnc34)C2)cc1 (configuration not stated) 5.1%, Cc1ccccc1OCCC(=O)Nc1c(C)n(C)n(-c2ccccc2)c1=O 13.7%, O=C(NCCCN1CCOCC1)c1cc(-c2ccc(Cl)cc2)on1 -2.4%, CCS(=O)(=O)N1CCCC(C(=O)NCCCN(C)Cc2ccccc2)C1 (configuration not stated) -14.4%, Cc1ccc(-c2noc(CCC(N)=O)n2)cc1 9.8%, N#Cc1c(NC(=O)CCCN2C(=O)c3ccccc3C2=O)oc(-c2ccccc2)c1-c1ccccc1 12.7%, COc1ccccc1N=C1SC(C)CN1C(=O)C1CCC1 (configuration not stated) 1.8%, Cc1ccc(N2C(=O)c3ccccc3C2(O)c2ncc[nH]2)cc1 (configuration not stated) 6.2%, C=C(C)Cn1c(SCC(=O)NCc2ccco2)nc2sc3c(c2c1=O)CCC3 -1.8%, COc1ccc(N2C(=O)c3cccc4cccc(c34)C2=O)nn1 0.5%, COc1ccccc1Cc1nc(-c2ccc(C)cc2)no1 16.4%, CCc1nnc(NC(=O)CCC(=O)O)s1 -8.1%, Cc1cc(NC(=O)c2cc(-c3cccs3)on2)nn1Cc1ccc(Cl)cc1 -2.6%, CCOC(=O)c1cn(CC(=O)Nc2ccc(C(C)C)cc2)nn1 3.2%, CCN(CCCCOC(=O)c1ccc(OC)c(OC)c1)C(C)Cc1ccc(OC)cc1 (configuration not stated) -10.3%, O=C(NCc1cn2ccsc2n1)Nc1ccc(Cl)cc1 -1.8%, CSC1=NCCN1C(=O)c1ccc(S(=O)(=O)N2CCOCC2)cc1 -27.8%
